# Experimental data taken from ChEMBL document CHEMBL1123011, “Isoxazoles with antipicornavirus activity” (1985).
# Active and inactive are the calls of the source. No cut-off for these calls is given here.
# Assays:
# [1] = Maximum testable level of compound was evaluated; type: functional
# Outline: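 In the HeLa (Ohio) plaque-overlay system, Me2SO-solubilized compound was twofold serially diluted into the agarose overlay. Uninfected cell controls were run alongside and cells were stained with crystal violet after 3 days. The maximum testable level was taken as the concentration below which no cytotoxic effects were seen.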
# Mus musculus [2] = experiment: Effect of compound on number of survivors per 30 mice at placebo mg/kg; type: functional
# Outline: (§1)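 ICR Buckberg mice (18–21 g) were infected intracerebrally with polio-2 (MEF strain). Compound was given orally bid at 31–250 mg/kg: 1 h before infection, 2 h after, then twice daily for 13 days. Placebo and nonmedicated groups served as controls, with 30 mice per group. Flaccid paralysis and death were scored and survivors counted when the test ended on day 20.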
# Enterovirus [3] = experiment: Effect on plaque production by Human Rhinovirus serotype 29; type: functional
# Outline: (§2)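 HeLa (Ohio) monolayers (day-old, 90%) were infected at about 80 pfu/well and adsorbed at least 1 h at 33 °C in 2% CO2. After 3 days at 33 °C they were fixed with formaldehyde and stained with crystal violet. MIC was the concentration giving 50% fewer plaques.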
# Enterovirus [4] = experiment: Effect on plaque production by Human Rhinovirus serotype 72; NA=Not active; type: functional, organism-based; outline: as §2
# Mus musculus [5] = experiment: Effect of compound on number of survivors per 30 mice at nonmed mg/kg; type: functional; outline: as §1
# Mus musculus [6] = experiment: Effect of compound on number of survivors per 30 mice at dose 125 mg/kg; type: functional; outline: as §1
# Enterovirus [7] = experiment: Effect on plaque production by Human Rhinovirus serotype 50; type: functional; outline: as §2
# Enterovirus [8] = experiment: Effect on plaque production by Human Rhinovirus serotype 18; type: functional; outline: as §2
# Mus musculus [9] = experiment: Effect of compound on number of survivors per 30 mice at dose 31 mg/kg; type: functional; outline: as §1
# Mus musculus [10] = experiment: Effect of compound on Poliovirus induced paralysis and death in mice when administered orally with dose 63 mg/kg.; type: functional; settings: route oral; outline: as §1
# Enterovirus [11] = experiment: Effect on plaque production by Human Rhinovirus serotype 16; type: functional; outline: as §2
# Enterovirus [12] = experiment: Effect on plaque production by Human Rhinovirus serotype 61; type: functional; outline: as §2
# Poliovirus 2 [13] = experiment: Minimum inhibitory concentration of compound in vitro against poliovirus-2; type: functional; settings: Enterovirus C
# Outline: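 Plaque-reduction assay on day-old HeLa (Ohio) monolayers at 90% confluence, infected with polio-2 at ca. 80 pfu/well. Adsorption was at least 1 h at 37 °C in 2% CO2. Cells were then overlaid in duplicate with drug in M-199/calf serum/agarose (Me2SO stock at 10 mg/mL, twofold dilutions) and held 3 days. Plaques were fixed with formaldehyde, stained with crystal violet and counted. MIC is the concentration giving 50% plaque reduction.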
# Enterovirus [14] = experiment: Effect on plaque production by Human Rhinovirus serotype 21; type: functional; outline: as §2
# Mus musculus [15] = experiment: Effect of compound on Poliovirus induced paralysis and death in mice when administered orally with 31 mg/kg.; type: functional; settings: route oral; outline: as §1
# Echovirus E9 = experiment: Minimum inhibitory concentration of compound in vitro against echovirus-9; type: functional; settings: Enterovirus B
# Outline: (§3)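 Plaque reduction on day-old HeLa (Ohio) monolayers, about 80 pfu/well. Drug was serially diluted twofold from a 10 mg/mL Me2SO stock into an M-199/10% calf serum/agarose overlay, applied in duplicate after virus adsorption. Plaques were counted after 3 days in 2% CO2, following formaldehyde fixation and crystal violet staining. MIC was the concentration producing 50% plaque reduction.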
# Mus musculus [16] = experiment: Effect of compound on number of survivors per 30 mice at dose 250 mg/kg; type: functional; outline: as §1
# Enterovirus [17] = experiment: Effect on plaque production by Human Rhinovirus serotype 2; type: functional; outline: as §2
# Mus musculus [18] = experiment: Effect of compound on number of survivors per 30 mice at dose 63 mg/kg; type: functional; outline: as §1
# Poliovirus 2 [19] = experiment: In vitro anti-picornavirus activity against Poliovirus type-2.; type: functional; settings: Enterovirus C
# Enterovirus [20] = experiment: Effect on plaque production by Human Rhinovirus serotype 4 (seven most common serotypes); NA=Not active; type: functional, organism-based; outline: as §2
# Enterovirus [21] = experiment: Effect on plaque production by Human Rhinovirus serotype 41; NA=Not active; type: functional, organism-based; outline: as §2
# Echovirus E11 = experiment: Minimum inhibitory concentration of compound in vitro against echovirus-11; type: functional; settings: Enterovirus B; outline: as §3
# rhinovirus A2 [22] = experiment: Minimum inhibitory concentration of compound in vitro against rhinovirus-2; type: functional, rhinovirus type-2; settings: Rhinovirus A; outline: as §2
# rhinovirus A2 [23] = experiment: In vitro anti-picornavirus activity against Rhinovirus type-2.; type: functional; settings: Rhinovirus A
# Outline: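 HeLa (Ohio) monolayers (day-old, 90%) were infected at about 80 pfu/well and adsorbed at least 1 h at 33 °C in 2% CO2. After 3 days at 33 °C they were fixed with formaldehyde and stained with crystal violet.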
# Mus musculus [24] = experiment: Effect of compound on Poliovirus induced paralysis and death in mice when administered orally with dose 250 mg/kg.; type: functional; settings: route oral; outline: as §1
# Enterovirus [25] = experiment: Effect on plaque production by Human Rhinovirus serotype 1B (seven most common serotypes); type: functional; outline: as §2
# Enterovirus [26] = experiment: Effect on plaque production by Human Rhinovirus serotype 14; type: functional; outline: as §2
# Enterovirus [27] = experiment: Effect on plaque production by Human Rhinovirus serotype 15 (seven most common serotypes); type: functional; outline: as §2
# Enterovirus [28] = experiment: Effect on plaque production by Human Rhinovirus serotype 22; type: functional; outline: as §2
# Enterovirus [29] = experiment: Effect on plaque production by Human Rhinovirus serotype 3; type: functional; outline: as §2
# Enterovirus [30] = experiment: Effect on plaque production by Human Rhinovirus serotype 86; type: functional; outline: as §2
# Enterovirus [31] = experiment: Effect on plaque production by Human Rhinovirus serotype 29 (seven most common serotypes); type: functional; outline: as §2
# Mus musculus [32] = experiment: Effect of compound on Poliovirus induced paralysis and death in mice when administered orally with nonmed mg/kg.; type: functional; outline: as §1
# Mus musculus [33] = experiment: Effect of compound on Poliovirus induced paralysis and death in mice when administered orally with dose 125 mg/kg.; type: functional; settings: route oral; outline: as §1
# Enterovirus [34] = experiment: Effect on plaque production by Human Rhinovirus serotype 89; type: functional; outline: as §2
# Enterovirus [35] = experiment: Effect on plaque production by Human Rhinovirus serotype 49; type: functional; outline: as §2
# Enterovirus [36] = experiment: Effect on plaque production by Human Rhinovirus serotype 36; type: functional; outline: as §2
# Mus musculus [37] = experiment: Effect of compound on Poliovirus induced paralysis and death in mice when administered orally with placebo mg/kg.; type: functional; outline: as §1
# Enterovirus [38] = experiment: Effect on plaque production by Human Rhinovirus serotype 33; type: functional; outline: as §2
# Enterovirus [39] = experiment: Effect on plaque production by Human Rhinovirus serotype 31 (seven most common serotypes); type: functional; outline: as §2
# Enterovirus [40] = experiment: Effect on plaque production by Human Rhinovirus serotype 39; type: functional; outline: as §2
# Enterovirus [41] = experiment: Effect on plaque production by Human Rhinovirus serotype 5; type: functional; outline: as §2
# Enterovirus [42] = experiment: Effect on plaque production by Human Rhinovirus serotype 13; type: functional; outline: as §2
# Poliovirus 3 = experiment: Minimum inhibitory concentration of compound in vitro against poliovirus-3; type: functional; settings: Enterovirus C
# Enterovirus [43] = experiment: Effect on plaque production by Human Rhinovirus serotype 1A (seven most common serotypes); type: functional; outline: as §2
# Enterovirus [44] = experiment: Effect on plaque production by Human Rhinovirus serotype 75; type: functional; outline: as §2
structure (smiles),measurement,setting,value
COc1ccc(OCCCCCCCc2cc(C)no2)c(Cl)c1,MTL,[1],12.5 µg/mL
same,Survivors,Mus musculus [2],7
same,MIC,Enterovirus [3],3.1 µg/mL
same,MIC,Enterovirus [4],inactive
same,Survivors,Mus musculus [5],7
same,Survivors,Mus musculus [6],22
same,MIC,Enterovirus [7],0.13 µg/mL
same,MIC,Enterovirus [8],1.5 µg/mL
same,Survivors,Mus musculus [9],16
same,survival at 63 mg/kg,Mus musculus [10],67%
same,MIC,Enterovirus [11],0.04 µg/mL
same,MIC,Enterovirus [12],0.09 µg/mL
same,MIC,Poliovirus 2 [13],0.05 µg/mL
same,MIC,Enterovirus [14],0.01 µg/mL
same,survival at 31 mg/kg,Mus musculus [15],53%
same,MIC,Echovirus E9,0.15 µg/mL
same,Survivors,Mus musculus [16],28
same,MIC,Enterovirus [17],0.04 µg/mL
same,Survivors,Mus musculus [18],20
same,MIC,Poliovirus 2 [19],0.05 µg/mL
same,MIC,Enterovirus [20],inactive
same,MIC,Enterovirus [21],inactive
same,MIC,Echovirus E11,0.04 µg/mL
same,MIC,rhinovirus A2 [22],0.04 µg/mL
same,MIC,rhinovirus A2 [23],0.04 µg/mL
same,survival at 250 mg/kg,Mus musculus [24],93%
same,MIC,Enterovirus [25],0.37 µg/mL
same,MIC,Enterovirus [26],1.35 µg/mL
same,MIC,Enterovirus [27],0.44 µg/mL
same,MIC,Enterovirus [28],0.1 µg/mL
same,MIC,Enterovirus [29],0.5 µg/mL
same,MIC,Enterovirus [30],0.25 µg/mL
same,MIC,Enterovirus [31],0.33 µg/mL
same,Survival,Mus musculus [32],22%
same,survival at 125 mg/kg,Mus musculus [33],73%
same,MIC,Enterovirus [34],0.03 µg/mL
same,MIC,Enterovirus [35],0.26 µg/mL
same,MIC,Enterovirus [36],0.04 µg/mL
same,Survival,Mus musculus [37],22%
same,MIC,Enterovirus [38],0.05 µg/mL
same,MIC,Enterovirus [39],0.53 µg/mL
same,MIC,Enterovirus [40],0.07 µg/mL
same,MIC,Enterovirus [41],5.8 µg/mL
same,MIC,Enterovirus [42],1.9 µg/mL
same,MIC,Poliovirus 3,0.08 µg/mL
same,MIC,Enterovirus [43],0.29 µg/mL
same,MIC,Enterovirus [44],4.1 µg/mL
